Series [1] is classed as physicochemical. The note with it: pH 7.4.
Another series can be described thus: Probe stability in PBS. Format: physicochemical. The note with it: PBS pH 7.4, 37°C, 3.7 MBq in 0.5 mL, HPLC. Put shortly: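 Radiolabeled peptide (3.7 MBq) was added to 0.5 mL PBS and held at 37°C for 1, 6 and 24 h. At each time an aliquot was taken and radiochemical purity was measured by radio-HPLC on a C18 reversed-phase column, with UV at 214/254 nm. Results are given as % intact tracer.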

The test system of series [2] is U87MG human glioblastoma cells. In words: Cell efflux. To be noted: after 2 h efflux incubation. It is filed as cell-based. In short, it runs like this: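 Cells seeded at 2.5×10^5/well 24 h ahead, then loaded with 370 kBq/well radiotracer for 2 h at 37°C to allow internalization. After two PBS washes, cells were kept in culture medium for 15, 30, 60 and 120 min, washed three times with PBS and detached with 0.25% trypsin/0.02% EDTA. Cell-bound activity was gamma counted and expressed as % of added dose after decay correction. Two experiments, triplicate wells.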

The next series in a line: in vivo. The note with it: female, athymic nude, mouse, 7.4 MBq, total radioactivity.

Molecules are shown by their SMILES. Where a SMILES comes first, the peptide text is derived from it. Bridges are numbered along the chain shown (N, C = ends). The star is where a group is joined. DOTA = O=C(O)CN1CCN(CC(=O)O)CCN(CC(=O)*)CCN(CC(=O)O)CC1

The text below walks through data of paper PMC3629956 (Molecular imaging and biology : MIB : the official …, 2012).

Take `NCCCC[C@@H]1NC(=O)[C@@H]2CCCN2C(=O)[C@H](CC(N)=O)NC(=O)[C@H](CO)NC(=O)[C@H](CC(N)=O)NC(=O)CNC(=O)[C@@H](NC(=O)CN2CCN(CC(=O)O)CCN(CC(=O)O)CCN(CC(=O)O)CC2)CSSC[C@@H](C(N)=O)NC(=O)[C@H](CO)NC1=O` [^64Cu-DOTA-GX1, metal not drawn] ({DOTA}-CGNSNPKSC-NH2; disulfide 1-9; N-terminus and C-terminus assumed): in series [1], the “octanol/water partition coefficient (log P)” value is on record as −2.42±0.003. For the same compound, the “percentage of intact tracer in PBS” value in “Probe stability in PBS” (6 h incubation) is recorded as “more than 95%”; in “Probe stability in PBS” (24 h incubation) it was “more than 91%”. In addition, in series [2], the “radioactivity still associated with the cells” value worked out at 76%. The tissue uptake at 24 h is 6.46 ± 0.29 %ID/g in the series “in vivo” (U87MG tumor uptake (biodistribution)) and 5.03 ± 0.14 %ID/g in “in vivo” (liver uptake (biodistribution)).
